Reference: ChEMBL document CHEMBL1127575, “Synthesis of androst-5-en-7-ones and androsta-3,5-dien-7-ones and their related 7-deoxy analogs as conformational and catalytic probes for the active site of aromatase” (J Med Chem, 1994)

Experiments:
Aromatase [1] = molecular target: T1, Aromatase (Homo sapiens, UniProt P11511); assay: The binding affinity was determined on Cytochrome P450 19A1 by analysis of Dixon plot
T1 sequence (P11511 whole entry): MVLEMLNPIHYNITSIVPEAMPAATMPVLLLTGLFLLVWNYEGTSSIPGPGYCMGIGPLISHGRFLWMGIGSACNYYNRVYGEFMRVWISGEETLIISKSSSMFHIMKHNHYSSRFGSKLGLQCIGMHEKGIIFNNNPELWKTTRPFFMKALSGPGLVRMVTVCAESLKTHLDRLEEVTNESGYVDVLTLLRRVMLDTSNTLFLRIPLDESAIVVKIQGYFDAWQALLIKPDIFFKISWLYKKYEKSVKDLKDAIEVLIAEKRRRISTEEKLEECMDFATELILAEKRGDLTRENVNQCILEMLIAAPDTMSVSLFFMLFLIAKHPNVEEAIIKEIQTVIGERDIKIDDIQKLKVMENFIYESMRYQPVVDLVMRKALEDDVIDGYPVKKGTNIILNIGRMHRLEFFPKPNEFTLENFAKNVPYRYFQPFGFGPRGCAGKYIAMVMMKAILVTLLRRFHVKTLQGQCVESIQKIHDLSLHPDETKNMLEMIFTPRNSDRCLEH

Aromatase [2] = molecular target: T1, Aromatase; assay: In vitro competitive inhibitory activity was measured on Cytochrome P450 19A1 of human placental microsomes
Aromatase [3] = molecular target: T1, Aromatase; assay: Time dependent inactivation of Cytochrome P450 19A1 was obtained by Kitz-Wilson plot
Aromatase [4] = molecular target: T1, Aromatase; assay: Time dependent inactivation of aromatase cytochrome P450 19A1 from Kitz-Wilson plot
Summary of the method: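 Human placental microsomes (105000g pellet, washed with 0.05 mM dithiothreitol, lyophilized) incubated with inhibitor plus NADPH in 67 mM phosphate buffer in air. Residual aromatase activity then measured in 5-min kinetic assay by 3H2O release from [1β-3H]androstenedione. Pseudo-first-order loss over first 12 min analysed by Kitz-Wilson method. Double-reciprocal plot of kobs versus inhibitor concentration gave kinact and Ki. Points are means of duplicates.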

Aromatase [5] = molecular target: T1, Aromatase; assay: Binding affinity for aromatase cytochrome P45019A1 by analysis of Dixon plot

## C[C@]12CC[C@H]3[C@@H](CC=C4CCCC[C@@]43CO)[C@@H]1CCC2=O
Aromatase [1]
  Ki: 1 µM
Aromatase [2]
  IC50: 6.9 µM

## C[C@]12CCCCC1=CC[C@@H]1[C@@H]2CC[C@]2(C)C(=O)CC[C@@H]12
Aromatase [1]
  Ki: 0.12 µM
Aromatase [2]
  IC50: 0.66 µM

## CC12CCC3C(C(=O)C=C4C=CCCC43C)C1CCC2=O (stereo unspecified)
Aromatase [3]
  Ki: 0.18 µM
  kinact: 0.00198 s⁻¹
Aromatase [1]
  Ki: 0.22 µM
Aromatase [2]
  IC50: 1.8 µM

## CC12CCCCC1=CC(=O)C1C2CCC2(C)C(O)CCC12 (stereo unspecified)
Aromatase [1]
  Ki: 5.5 µM
Aromatase [2]
  IC50: 42 µM

## CC12CCC3C(C(=O)C=C4C=CCCC43C=O)C1CCC2=O (stereo unspecified)
Aromatase [1]
  Ki: 1.8 µM
Aromatase [2]
  IC50: 11 µM
Aromatase [4]
  Ki: 2.9 µM
  kinact: 0.00315 s⁻¹

## CC12CCC3C(C(=O)C=C4C=CCCC43CO)C1CCC2=O (stereo unspecified)
Aromatase [1]
  Ki: 15 µM
Aromatase [2]
  IC50: 60 µM
Aromatase [4]
  Ki: 7 µM
  kinact: 0.00147 s⁻¹

## CC12CCC3C(C(=O)C=C4CCCCC43CO)C1CCC2=O (stereo unspecified)
Aromatase [3]
  Ki: 11 µM
  kinact: 0.000967 s⁻¹
Aromatase [1]
  Ki: 11 µM
Aromatase [2]
  IC50: 56 µM

## CC12CCC3C(CC=C4CCCCC43CO)C1CCC2O (stereo unspecified)
Aromatase [2]
  IC50: 62 µM
Aromatase [5]
  Ki: 9.8 µM

## CC12CCC3C4CCC(=O)C=C4CCC3C1CCC2=O (stereo unspecified)
Aromatase [2]
  IC50: 1.2 µM
Aromatase [5]
  Ki: 0.14 µM

## CC12CCC=CC1=CC(=O)C1C2CCC2(C)C1CC[C@@H]2O (stereo partly specified)
Aromatase [1]
  Ki: 5.3 µM
Aromatase [2]
  IC50: 42 µM

## CC12CCC3C(C(=O)C=C4CCCCC43CO)C1CCC2O (stereo unspecified)
Aromatase [1]
  Ki: 45 µM
Aromatase [2]
  IC50: 140 µM

## CC12CCCCC1=CCC1C2CCC2(C)C(O)CCC12 (stereo unspecified)
Aromatase [1]
  Ki: 3 µM
Aromatase [2]
  IC50: 30 µM

## CC12CCC3C(C(=O)C=C4CCCCC43C)C1CCC2=O (stereo unspecified)
Aromatase [3]
  Ki: 0.15 µM
  kinact: 0.00115 s⁻¹
Aromatase [1]
  Ki: 0.25 µM
Aromatase [2]
  IC50: 1.8 µM

## CC12CCC3C4CCCCC4=CC(=O)C3C1CCC2=O (stereo unspecified)
Aromatase [3]
  Ki: 2.6 µM
  kinact: 0.00113 s⁻¹
Aromatase [1]
  Ki: 2.4 µM
Aromatase [2]
  IC50: 28 µM

## CC12CCC=CC1=CCC1C2CCC2(C)C1CC[C@@H]2O (stereo partly specified)
Aromatase [1]
  Ki: 2 µM
Aromatase [2]
  IC50: 18 µM

## CC12CCC3C(CC=C4C=CCCC43C)C1CCC2=O (stereo unspecified)
Aromatase [1]
  Ki: 0.058 µM
Aromatase [2]
  IC50: 0.34 µM

## CC12CCC3C(C(=O)C=C4CCCCC43C=O)C1CCC2=O (stereo unspecified)
Aromatase [3]
  Ki: 20 µM
  kinact: 0.00238 s⁻¹
Aromatase [1]
  Ki: 13 µM
Aromatase [2]
  IC50: 60 µM

## CC12CCC3C(CC=C4CCCCC43C)C1C[C@@H](Br)C2=O (stereo partly specified)
Aromatase [1]
  Ki: 11 µM
Aromatase [2]
  IC50: 55 µM

## CC12CCC3C4CCC=CC4=CC(=O)C3C1CCC2=O (stereo unspecified)
Aromatase [1]
  Ki: 3 µM
Aromatase [2]
  IC50: 33 µM

## CC12CCC3C(CC=C4CCCCC43C=O)C1CCC2=O (stereo unspecified)
Aromatase [2]
  IC50: 9 µM
Aromatase [5]
  Ki: 1.4 µM

## C[C@]12CCC(=O)C=C1CC[C@@H]1[C@@H]2CC[C@]2(C)C(=O)CC[C@@H]12 [ANDROSTENEDIONE]
Aromatase [2]
  IC50: 0.3 µM
Aromatase [5]
  Ki: 0.02 µM
